# TRPC4 agonist: opens the mouse TRPC4 cation channel; Q9QUQ5; HEK293 TRPC4beta/mu-opioid, Fluo4 calcium fluorescence; stronger effect = higher value; B-score at 10 µM; actives 0.49% (n = 310,000); AID 2237;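 active = B-score above 5 SD of library B-scores, and initial fluorescence ratio not above library mean plus 5 SD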;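 also: positive B-score marks a calcium rise read as TRPC4 activation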
#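 Incubation: 45 min room-temperature Fluo4 loading, 110 s read / System: HEK293 cells stably co-expressing mouse TRPC4beta and mu-opioid receptor / Signal: Fluo4 fluorescence, kinetic / Control set: buffer (low) and maximal DAMGO (high) / Measure: integrated baseline-normalised fluorescence ratio, converted to per-well B score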
# TRPC4 PAM: TRPC4 (mouse) allosteric potentiation. Q9QUQ5. HEK293 TRPC4beta/mu-opioid, DAMGO EC20, Fluo-4 Ca2+ flux; stronger effect = higher value. B-score at 10 µM. actives 0.42% (n = 310,000);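 active = B-score of calcium response area above 5 SD of library B-scores, with initial fluorescence ratio within 5 SD of library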;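 also: B-score of integrated fluorescence ratio over time as area under calcium response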
# TRPC6 inh: mouse TRPC6 channel inhibition; HEK293-TRPC6, membrane potential dye, ACh-evoked depolarization; stronger effect = lower value; actives 1.1% (n = 310,000); B-score at 10 µM; Q61143; AID 2553;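 active = B-score under library mean minus 3 SD, initial fluorescence not abnormally high, positive integrated signal ratio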;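 also: B-score derived from integrated fluorescence ratio over the kinetic read; more negative B-score means stronger inhibition of depolarization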
# Kir21 inh: inhibitors of mouse Kir2.1 inward-rectifier potassium channel; P35561; HEK293-Kir2.1, FluxOR thallium flux fluorescence; stronger effect = lower value; B-score at 10 µM; actives 0.85% (n = 310,000); AID 1672;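 active = fluorescence ratio B-score at or below minus 3 SD of library scores, with starting-brightness B-score within 2 SD, cut at about -4.2 in these data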;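 also: channel flux triggered by added potassium and thallium sulfate stimulus; B-score of peak minus minimum fluorescence over baseline after thallium stimulus; more negative B-score means stronger Kir2.1 block with less thallium influx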
# Target sequence (P35561 whole entry, looked up): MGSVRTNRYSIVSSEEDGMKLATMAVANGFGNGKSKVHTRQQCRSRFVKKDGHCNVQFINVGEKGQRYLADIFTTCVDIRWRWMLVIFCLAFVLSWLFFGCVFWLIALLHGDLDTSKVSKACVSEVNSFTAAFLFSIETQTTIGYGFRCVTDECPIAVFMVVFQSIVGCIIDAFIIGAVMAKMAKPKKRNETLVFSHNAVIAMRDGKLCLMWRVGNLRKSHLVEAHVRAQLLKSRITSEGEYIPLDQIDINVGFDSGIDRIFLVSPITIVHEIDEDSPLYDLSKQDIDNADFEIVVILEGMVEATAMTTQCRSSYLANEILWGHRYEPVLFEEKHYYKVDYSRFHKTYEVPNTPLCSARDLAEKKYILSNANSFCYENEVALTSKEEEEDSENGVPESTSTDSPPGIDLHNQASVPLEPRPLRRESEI
# TRPC4 inh: blocks the mouse TRPC4 cation channel; actives 0.39% (n = 300,000); Q9QUQ5; B-score at 10 µM; HEK293 TRPC4beta/mu-opioid, DAMGO-evoked Fluo4 calcium flux; stronger effect = lower value;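 active = B-score over 3 SD under the library average, no early fluorescence shift, positive overall ratio signal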
#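 Material: HEK293 cells with stable TRPC4beta plus mu-opioid receptor expression; probe or stimulus: DAMGO in two steps, submaximal then maximal; technique: Fluo4 calcium fluorescence by kinetic imaging, 5 s 1 Hz baseline; measure: integrated fluorescence ratio relative to baseline, converted to per-well B score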
# TRPC6 act: activators of mouse TRPC6 channel. Q61143. HEK293-TRPC6 membrane potential dye fluorescence; stronger effect = higher value. B-score at 10 µM. actives 0.13% (n = 310,000). AID 2550;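 active = B-score of the integrated fluorescence ratio above library mean plus 3 SD, and starting fluorescence ratio within library mean plus 5 SD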;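 also: higher score means more depolarization so channel activation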
# * marks the source's active call; other numbers are inactive results; i = inactive; . = no result shown. A selection: hits, their analogues and other compounds. The true share with any hit is near 2.9%.
SMILES,TRPC4 agonist,TRPC4 PAM,TRPC6 inh,Kir21 inh,TRPC4 inh,TRPC6 act
CC1CN(C(=O)CS(=O)(=O)Cc2ccc(Cl)cc2)CC(C)O1 (configuration not stated),i,i,i,-0.17,i,i
CCOCCCn1c(=S)[nH]c2cc(C(=O)NCCCN(CC)CC)ccc2c1=O,i,24*,i,-2,i,i
Cc1ccc(COc2ccc3c(c2)OCO3)cc1,i,i,i,1.1,i,i
CC1CCc2nn(CC(=O)NCc3ccc4c(c3)OCO4)cc2C1 (configuration not stated),i,i,i,2,i,i
Cc1ccc(OCCn2ccnc2)c([N+](=O)[O-])c1,i,i,i,0,i,i
Cc1cc(OCCCn2ccnc2)cc(C)c1Cl,104*,i,i,-0.54,i,i
COc1ccc(/C=C/C(=O)NC(=S)NNC(=O)Cc2cccs2)cc1OC,i,i,i,0.22,i,i
CC(C)c1nc(SCc2ccccn2)c2c(=O)n(C)c(=O)n(C)c2n1,52*,i,i,0.32,i,i
C/C=C/c1ccc(OCCOc2cc(C=O)ccc2OC)c(OC)c1,i,i,i,1.2,i,i
C=CCNC(=O)/C(C#N)=C/c1ccc(SC)cc1,i,10*,i,0.92,i,i
CN(C)c1ccc(/C=C/C=C2/SC(=S)N(c3ccccc3)C2=O)cc1,i,i,i,-0.65,.,i
O=C(Oc1c(CN2CCOCC2)cc(Cl)c2cccnc12)c1ccccc1F,i,i,i,1.2,i,i
CCCC/C(C)=N/NC(=O)Nc1ccccc1,74*,i,i,0.05,i,i
CCOc1ccc(Cl)cc1CNCCCSc1nc(C)cc(C)n1,i,i,i,-6.6*,i,i
Cc1ccc(C)c(N2C(=O)c3ccc(C(=O)OCC(=O)c4c(N)n(C)c(=O)n(C)c4=O)cc3C2=O)c1,i,11*,i,2,i,i
Cc1ccc(C)c(OCCCCCn2ccnc2)c1,169*,i,i,-0.24,i,i
O=S(=O)(NC1CCCCC1Oc1ccccc1)c1ccccc1 (configuration not stated),i,i,i,-5.4*,i,i
CCC(C)C(NC(=O)C1CCC(C)CC1)C(=O)NCCCN1CCCCC1CC (configuration not stated),i,i,i,2.4,i,i
Cc1ccc(OCC(=O)N(C)CCc2ccccn2)cc1,89*,i,i,-0.27,i,i
Cn1nnc2cc(NC(=O)Nc3cccc(Cl)c3)ccc21,i,i,i,0.64,i,i
CCc1ccc(/C=C2\C(=N)N3N=C(CC(=O)N4CCCCC4)SC3=NC2=O)cc1,i,i,i,-1.3,i,i
Cc1cc(=O)oc2c3c(cc(OCC(=O)Nc4ccc(CCO)cc4)c12)OC(C)(C)CC3,i,i,i,-1.7,i,i
CC(C)(C)NC(=O)/C(=C/c1ccccc1F)NC(=O)c1ccc([N+](=O)[O-])cc1,i,i,i,-0.43,i,i
CC1(C)NC(=O)N(CCOCCOc2ccc3ccccc3c2Br)C1=O,i,13*,i,-2.3,i,i
Cc1cc(C)c(NC(=O)CSc2nc(=O)n3cc(C)ccc3n2)c(C)c1,i,i,i,-0.3,i,i
SMILES,TRPC4 agonist,TRPC4 PAM,TRPC6 inh,Kir21 inh,TRPC4 inh,TRPC6 act
CCN(Cc1ccccc1)C(=O)CCc1nc(-c2ccc(C)cc2)no1,i,i,i,-6.7*,i,i
Cc1ccn2c(-c3csc(NCc4ccco4)n3)c(C)nc2c1,i,i,i,0.63,-6*,i
OCC1(CC2CCCCO2)CCN(C/C=C/c2ccccc2)CC1 (configuration not stated),i,i,i,-0.91,i,i
OC(CNCCC(c1ccccc1)c1ccccc1)COc1ccccc1 (configuration not stated),i,i,i,-6.5*,i,i
CC(NC(=O)/C=C/c1ccccc1)c1ccccc1 (configuration not stated),i,i,i,-1.4,i,i
Cc1cccc2sc(N(CCCN(C)C)C(=O)c3cc4ccccc4oc3=O)nc12,i,i,i,-3.6,i,i
CC1(C)CC2CC(C)(CN2CC(O)COc2ccccc2)C1 (configuration not stated),i,i,i,-0.85,-9*,i
CCCC(=O)NCCc1cc2ccc(C)c(C)c2[nH]c1=O,i,12*,i,0.02,i,i
CC(SCc1ccccc1)C(=O)NCc1ccccn1 (configuration not stated),i,10*,i,1.2,i,i
Cc1cc(NC(=O)Nc2cccc(Cl)c2)n(-c2ccccn2)n1,i,i,-5.2*,1,i,i
Cc1ccc(-c2noc(CCC(=O)NCCN3CCOCC3)n2)cc1,i,i,i,0.04,i,i
CC[C@@H](C)[C@H](NC(=O)OC(C)(C)C)c1nnc(S(=O)(=O)Cc2cc(C)ccc2C)o1,i,i,i,-9.1*,i,i
OCC1(CCc2ccccc2)CCN(Cc2c(F)ccc(F)c2F)CC1,i,i,i,-0.78,i,i
CCCCN(C(=O)CSCC(=O)Nc1ccc(C)cc1)c1c(N)n(Cc2ccccc2)c(=O)[nH]c1=O,i,i,i,-0.26,i,i
COc1ccc(C(CNC(=O)c2oc3ccc(Cl)cc3c2C)N2CCCCC2)cc1 (configuration not stated),i,i,i,0.92,-5*,i
CC(=O)NS(=O)(=O)c1ccc(NC(=O)CCC(=O)Oc2ccc(C)cc2)cc1,i,11*,i,0.64,i,i
COc1ccc(N2CCN(C(=O)c3ccc(N(C)S(=O)(=O)c4ccc(OC)cc4)cc3)CC2)cc1,i,i,i,0.81,i,i
CN(C)CCN(C(=O)c1cccc(N2C(=O)CCC2=O)c1)c1nc2ccc(Br)cc2s1,i,i,i,0.99,i,i
Nc1ccccc1Sc1ccc(C(=O)c2ccccc2C(=O)O)cc1[N+](=O)[O-],i,i,i,0.66,i,i
Fc1ccc(COc2ccc(Br)cc2CNCc2ccncc2)cc1,i,i,i,-4.4*,i,i
Cc1nc2ccc(OC(=O)c3ccccc3)cc2s1,i,i,i,-4.8*,i,i
O=C(c1sc2ccccc2c1Cl)N(Cc1cccs1)C1CCS(=O)(=O)C1 (configuration not stated),120*,i,i,-0.71,i,i
O=C(Oc1ccc(/C=N/Nc2ccccc2)cc1)c1ccccc1,i,i,i,-4.6*,i,i

# Screens as filed in PubChem.
